Screening results (PubChem BioAssay)
GASC1 inh = inhibitors of GASC-1 (KDM4C) histone demethylase, primary screen, biochemical, single concentration HTS | Lysine-specific demethylase 4C (Homo sapiens), Q9H3R0 | GST-KDM4C 2-372, H3K9me3 peptide, LANCE TR-FRET | inhibition, % at 12.5 µM | hit rate 0.15% among 96,000;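 active = mean replicate inhibition above about 25%, with at least 55% of replicates also reaching it, limit read from the data, passing the limit was not always enough; inconclusive = only one of those two conditions met; inactive = neither condition met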
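System – N-terminal GST-fused human GASC-1 (KDM4C) fragment, residues 2-372 · Input – enzyme final amount 10 nM · Technique – LANCE TR-FRET, Eu antibody, ULight-streptavidin, EDTA, ex 340 nm, em 618/671 nm · Medium – HEPES buffer, pH 7.5, plus ascorbate · Incubation – enzyme reaction 30 min, then detection 60 min, both room temperature · Reagent – H3K9me3 peptide with Fe(II)/2OG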
T cruzi growth-1 = T. cruzi intracellular proliferation inhibitors, primary screen, cell-based, beta-gal Tulahuen parasites, NIH3T3 host, luminescence; T. cruzi beta-gal in NIH3T3, GalScreen luminescence, 90 h; inhibition, % at 8.34 µM; hit rate 5.9% among 77,000; AID 624255, 2012;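 active = mean inhibition above about 93%, with at least 55% of replicates each passing it, limit read from the data, passing the limit was not always enough; inconclusive = only one of those two conditions holds; inactive = neither condition holds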
Pf Dd2 growth = P. falciparum Dd2 growth inhibitors, primary screen, SYBR Green fluorescence, single dose replicates. 72 h; hits give low values. hit rate 2.3% among 94,000. AID 1159554, 2015. activity change, % at 10 µM; in the data active = activity change below about -80%; inconclusive = no clear call, values can overlap the other calls
IDH1 mut inh = inhibitors of IDH1 R132H reductase, primary screen, biochemical, plate reader, single point. inhibition, % at 10 µM. hit rate 0.18% among 70,000. AID 624101, 2012. diaphorase/resazurin fluorescence, 60 min; in the data active = inhibition above about 34%; inconclusive = no clear call, values can overlap the other calls; inactive = below about 11%;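 also: 0% = DMSO and 100% = no enzyme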
Target sequence (O75874 whole entry R132H): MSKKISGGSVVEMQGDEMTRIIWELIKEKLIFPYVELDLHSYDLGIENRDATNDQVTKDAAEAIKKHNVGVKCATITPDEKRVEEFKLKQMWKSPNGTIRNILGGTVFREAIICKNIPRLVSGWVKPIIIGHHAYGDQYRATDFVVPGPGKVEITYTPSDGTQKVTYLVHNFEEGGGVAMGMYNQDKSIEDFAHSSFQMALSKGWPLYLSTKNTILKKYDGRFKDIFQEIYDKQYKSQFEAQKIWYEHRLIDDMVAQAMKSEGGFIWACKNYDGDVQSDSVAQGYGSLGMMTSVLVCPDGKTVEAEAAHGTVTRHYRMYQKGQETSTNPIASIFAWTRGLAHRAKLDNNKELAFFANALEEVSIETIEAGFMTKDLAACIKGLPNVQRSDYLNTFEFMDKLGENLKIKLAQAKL
T cruzi growth-2 = T. cruzi intracellular proliferation inhibitors, confirmation, cell-based, NIH3T3 host, beta-gal parasite, luminescence, cherry-pick | shares compounds with T cruzi growth-1 | T. cruzi beta-gal in NIH3T3, GalScreen luminescence, 90 h | inhibition, % at 8.35 µM | hit rate 72% among 5,600;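 active = mean replicate inhibition above about 95% and at least 55% of replicates individually reaching it, limit read from the data; inconclusive = only one of the two criteria is met; inactive = neither criterion is met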
T cruzi growth-3 = inhibitors of intracellular T. cruzi replication, confirmation, NIH3T3 host cells, beta-gal parasites, cherry-pick, set 2 | shares compounds with T cruzi growth-1 | T. cruzi beta-gal in NIH3T3, GalScreen luminescence, 90 h | hit rate 21% among 5,600 | inhibition, % at 2.09 µM;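 active = mean inhibition above about 95%, with at least 55% of replicates also reaching it, limit read from the data; inconclusive = meets just one of the two conditions; inactive = meets neither condition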;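 also: plate controls were neutral control median for no effect and positive control median for full effect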
NIH3T3 tox = cytotoxicity in mouse NIH/3T3 fibroblasts, confirmation, cytotoxicity control for T. cruzi proliferation inhibitor project, cell-based, cherry-pick, single point; AID 651742, 2012; cytotoxicity (signal decrease), % at 8.35 µM; NIH/3T3 viability, CellTiter-Glo ATP luminescence, 90 h; hit rate 14% among 5,600; shares compounds with T cruzi growth-1;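 active = mean signal decrease across replicates above about 35% based on untreated-well scatter, with enough replicates individually passing, limit read from the data; inconclusive = no rule stated though some were filed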;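 also: 0% = median of neutral control wells and 100% = median of positive control wells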
NIH3T3 tox 2 = NIH/3T3 fibroblast cytotoxicity, confirmation, cytotoxicity control, cell-based, cherry-pick, single point, set 2; NIH/3T3 viability, CellTiter-Glo ATP luminescence, 90 h; inhibition, % at 24.9 µM; hit rate 56% among 5,600; shares compounds with T cruzi growth-1; AID 651744, 2012;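 active = mean loss of cell viability signal at or above a set limit, and enough replicates individually reaching it; inconclusive = meets only the mean limit or only the replicate share; inactive = meets neither condition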;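 also: 0% = median of neutral control wells and 100% = median of positive control wells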
Numbers without * were called inactive; u = inconclusive; x = not tested or not shown. An excerpt weighted towards active compounds, which were near 5.8% of everything screened.

SMILES | GASC1 inh | T cruzi growth-1 | Pf Dd2 growth | IDH1 mut inh | T cruzi growth-2 | T cruzi growth-3 | NIH3T3 tox | NIH3T3 tox 2
O=C(O)CSc1nc2cc(N3CCOCC3)c(F)cc2[nH]1 | x | x | x | 0 | x | x | x | x
C/C=C/c1ccc2c(c1)O[C@H](CN(C)C(=O)Nc1cc(F)ccc1F)[C@@H](C)CN([C@@H](C)CO)S2(=O)=O | 0 | 100* | -45 | -3 | 101* | 33 | 0 | 25
O=C(CCCCCCC(=O)Nc1ccccc1O)N/N=C/C1=CCCCC1 | x | x | x | 0 | x | x | x | x
C[C@@H]1CCCCO[C@H](CN(C)S(=O)(=O)c2ccc(Cl)cc2)[C@@H](C)CN([C@H](C)CO)C(=O)c2cc(NC(=O)c3ccccc3)ccc2O1 | -2 | 104 | -78 | 8 | x | x | x | x
C/C=C/c1ccc([C@@H]2[C@@H](CNC(=O)CC3CC3)N(C(=O)CC)[C@H]2CO)cc1 | 2 | 113* | 8 | x | 9 | 0 | -16 | 20
Cc1ccc(S(=O)(=O)N(C)C[C@@H]2OCCCC[C@@H](C)Oc3ccc(NC(=O)c4ccccc4)cc3C(=O)N([C@H](C)CO)C[C@@H]2C)cc1 | -1 | -14 | -74 | x | x | x | x | x
C[C@H]1CN([C@@H](C)CO)S(=O)(=O)c2ccc(C3=CCCC3)cc2O[C@@H]1CN(C)Cc1ccncc1 | 0 | 117* | -23 | x | 98* | u | 45* | 97*
COc1ccc(S(=O)(=O)N2CC[C@@H]3[C@H]2c2cc(-c4ccccc4F)ccc2N(C)[C@H]3CO)cc1 | -9 | 56 | -22 | x | x | x | x | x
CN1c2ccc(-c3ccccc3)cc2[C@@H]2[C@@H](CCN2C(=O)Cc2ccccc2)[C@@H]1CO | -2 | 102* | 10 | x | 103* | 111* | -15 | 106*
COc1ccc(NC(=O)Nc2ccc3c(c2)C(=O)N([C@H](C)CO)C[C@H](C)[C@@H](CN(C)C(=O)Nc2ccc4c(c2)OCO4)OCCCC[C@H](C)O3)cc1 | 1 | 43 | -25 | 1 | x | x | x | x
CN(C)CCCNC(=O)C[C@@H]1CC[C@H]2[C@@H](COc3ccc(NS(C)(=O)=O)cc3C(=O)N2C)O1 | 3 | 0 | 25 | x | x | x | x | x
C[C@H](CO)N1C[C@H](C)[C@H](CN(C)S(=O)(=O)c2ccc(Cl)cc2)OCCCC[C@H](C)Oc2ccc(NS(=O)(=O)c3ccc(F)cc3)cc2C1=O | 0 | 106 | -32 | -2 | x | x | x | x
O=C(C[C@H]1CC[C@@H]2[C@H](COC[C@@H](O)CN2Cc2ccc3c(c2)OCO3)O1)Nc1ccc(-c2ccccc2)cc1 | 2 | 89 | -32 | x | x | x | x | x
C[C@H]1CN([C@@H](C)CO)S(=O)(=O)c2ccc(C#CCN(C)C)cc2O[C@@H]1CN(C)Cc1ccccc1 | 5 | 108* | -44 | 1 | 105* | 93 | 31 | 105*
CCNC(=O)Nc1ccc2c(c1)C(=O)N(C)[C@@H]1CC[C@H](CC(=O)N[C@@H](C)c3ccccc3)O[C@H]1CO2 | -3 | 40 | x | x | x | x | x | x
O=C(C[C@@H]1CC[C@@H]2[C@H](COC[C@H](O)CN2Cc2ccc3c(c2)OCO3)O1)Nc1ccc(-c2ccccc2)cc1 | 1 | 115* | -24 | x | 99* | 99* | 16 | 30*
CN(C)Cc1cn(CC[C@@H]2CC[C@H](NC(=O)Nc3ccccc3F)[C@H](CO)O2)nn1 | 2 | -20 | 8 | 0 | x | x | x | x
Cc1ccc(S(=O)(=O)N2C[C@H](O)COC[C@@H]3O[C@H](CC(=O)N[C@@H]4CCN(Cc5ccccc5)C4)CC[C@H]32)cc1 | 1 | 68 | -19 | x | x | x | x | x
CO[C@@H]1CN(C)C(=O)c2cc(NS(C)(=O)=O)ccc2OC[C@H](C)N(Cc2cocn2)C[C@H]1C | -2 | x | 21 | x | x | x | x | x
C[C@@H]1CN([C@H](C)CO)S(=O)(=O)c2ccc(-c3cccc(F)c3)cc2O[C@H]1CN(C)C(=O)Nc1cc(F)ccc1F | -2 | 115* | -43 | 4 | 96* | 78 | 64* | 81*
CCOc1cc(C2c3c(oc4ccc(F)cc4c3=O)C(=O)N2CCc2ccc(OC)cc2)ccc1O (stereo not given) | x | x | x | 0 | x | x | x | x
C[C@@H]1CCCCO[C@@H](CN(C)C(=O)Nc2ccc(C(F)(F)F)cc2)[C@@H](C)CN([C@H](C)CO)C(=O)c2cc(NC(=O)Nc3ccc4c(c3)OCO4)ccc2O1 | -1 | x | -61 | 2 | x | x | x | x
COc1ccc(C#Cc2ccc3c(c2)[C@@H]2[C@@H](CCN2C(=O)c2ccccc2F)[C@H](CO)N3)cc1 | 0 | 100* | -33 | x | 93 | 19 | -15 | 9
C[C@H]1CN([C@@H](C)CO)S(=O)(=O)c2ccc(C#Cc3cccc(F)c3)cc2O[C@H]1CN(C)S(=O)(=O)c1ccccc1F | 0 | 111* | -10 | 0 | 106* | 72 | 22 | u
C[C@H]1CCCCO[C@H](CN(C)S(=O)(=O)c2ccc(F)cc2)[C@@H](C)CN([C@@H](C)CO)C(=O)c2cc(NC(=O)Nc3ccc(F)cc3)ccc2O1 | -3 | 107* | -72 | x | 105* | 108* | 3 | 10
C[C@H](CO)N1C[C@H](C)[C@@H](CN(C)C(=O)Nc2ccc(C(F)(F)F)cc2)Oc2ncc(C3=CCCC3)cc2C1=O | 1 | 102* | -54 | x | 103* | 52 | 18 | 74*
C[C@H]1CN([C@@H](C)CO)C(=O)c2cccc(NC(=O)CCCCCC(=O)Nc3ccccc3N)c2O[C@@H]1CN(C)S(=O)(=O)c1ccccc1 | -1 | x | -35 | x | x | x | x | x
N#C[C@H]1[C@@H](c2ccc(C#Cc3ccccc3F)cc2)[C@@H](CO)N1C(=O)C1CCOCC1 | 1 | 88 | -55 | 0 | x | x | x | x
COc1ccc(S(=O)(=O)N2CCCCN3[C@H](CO)[C@@H](c4ccc(-c5cccnc5)cc4)[C@H]3C2)cc1 | 0 | 113* | -12 | x | 78 | 23 | 19 | 12
